Common to all, as to assay type: functional
The subject of experiment [1] is Mycobacterium tuberculosis. Briefly: Antimycobacterial activity against multidrug-resistant Mycobacterium tuberculosis 550/04 after 21 days by micromethod. The note with it: 550/04, 504 h. Put shortly: (§1)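 MIC by micromethod in Šula semisynthetic medium. Compounds added as DMSO solutions at 1000, 500, 250, 125, 62, 32, 16, 8, 4 and 2 µmol/L. Incubated at 37 °C and read at 14 and 21 days. MIC taken as the lowest concentration that inhibited mycobacterial growth, expressed in µmol/L. INH run as standard. Strains from CNCTC.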

Experiment [2] has as its system Mycobacterium tuberculosis. Briefly: Antimycobacterial activity against multidrug-resistant Mycobacterium tuberculosis 7357/98 after 14 days by micromethod. The note with it: 7357/98, 336 h. Put shortly:
as §1

In experiment [3] the test system is Mycobacterium tuberculosis. Briefly: Antimycobacterial activity against multidrug-resistant Mycobacterium tuberculosis 4977/03 after 21 days by micromethod. The note with it: 4977/03, 504 h. Put shortly:
as §1

In experiment [4] the test system is Mycobacterium tuberculosis. As to the kind of experiment: Antimycobacterial activity against isoniazid and streptomycin-resistant Mycobacterium tuberculosis 4166/04 after 14 days by micromethod. The note with it: 4166/04, 336 h. Put shortly:
as §1

For experiment [5], the system named is Mycobacterium tuberculosis. Briefly: Antimycobacterial activity against multidrug-resistant Mycobacterium tuberculosis 550/04 after 14 days by micromethod. To be noted: 550/04, 336 h. Put shortly:
as §1

In experiment [6] the test system is Mycobacterium tuberculosis. Briefly: Antimycobacterial activity against multidrug-resistant Mycobacterium tuberculosis 7357/98 after 21 days by micromethod. To be noted: 7357/98, 504 h. Put shortly:
as §1

For experiment [7], the system named is Mycobacterium tuberculosis. As to the kind of experiment: Antimycobacterial activity against isoniazid and streptomycin-resistant Mycobacterium tuberculosis 4166/04 after 21 days by micromethod. The note with it: 4166/04, 504 h. Put shortly:
as §1

Experiment [8] relates to Mycobacterium tuberculosis. Briefly: Antimycobacterial activity against multidrug-resistant Mycobacterium tuberculosis 4977/03 after 14 days by micromethod. The note with it: 4977/03, 336 h. Put shortly:
as §1

In brackets after ≈: the same amount, converted by molar mass.

Turning to `NC(=S)c1ccc(CSc2nc3ccccc3o2)cc1`, the minimal inhibitory concentration (MIC) – broadly, the least concentration at which growth counts as inhibited – in experiment [1] worked out at 16 µM (≈ 4.81 µg/mL); in experiment [2] it was 32 µM (≈ 9.61 µg/mL); in experiment [3] it was 32 µM (≈ 9.61 µg/mL); in experiment [4] it was 8 µM (≈ 2.4 µg/mL); in experiment [5] it was 8 µM (≈ 2.4 µg/mL); in experiment [6] it was 32 µM (≈ 9.61 µg/mL). In addition, the minimum inhibitory concentration (MIC) in experiment [7] stood at 16 µM (≈ 4.81 µg/mL); in experiment [8], 32 µM (≈ 9.61 µg/mL).
For `O=[N+]([O-])c1cc(CSc2nc3ccccc3o2)cc([N+](=O)[O-])c1`, the MIC in experiment [1] was 4 µM (≈ 1.33 µg/mL); in experiment [2], 4 µM (≈ 1.33 µg/mL); in experiment [3], 2 µM (≈ 0.663 µg/mL); in experiment [4], 2 µM (≈ 0.663 µg/mL); in experiment [5], 2 µM (≈ 0.663 µg/mL); in experiment [6] it was 4 µM (≈ 1.33 µg/mL). Moreover, the figures for the minimal inhibitory concentration (MIC) in experiment [7] and in experiment [8] were 4 µM (≈ 1.33 µg/mL) and 2 µM (≈ 0.663 µg/mL), respectively.

The values are drawn from ChEMBL document CHEMBL1137696, “Preparation and in vitro evaluation of benzylsulfanyl benzoxazole derivatives as potential antituberculosis agents” (2009).
